Measured values of several laboratories.
Compare with care: the assays were run in different laboratories.

CC(C)CC(=O)OC[C@H]1O[C@@](C#N)(c2ccc3c(N)ncnn23)[C@H](O)[C@@H]1O — half-life (metabolic stability; rat, blood; 5 µM, whole blood): 0.761 min
CC(C)=CCC[C@](C)(O[C@@H]1O[C@H](CO)[C@@H](O)[C@H](O)[C@H]1O)[C@H]1CC[C@]2(C)[C@@H]1[C@H](O)C[C@@H]1[C@@]3(C)CC[C@H](O)C(C)(C)[C@@H]3CC[C@]12C — AUC(0-t) (mouse, plasma; intravenous, 2 mg/kg): 1080 ng·h/mL
COc1cc(C(=O)c2nc(-c3cccc4[nH]ccc34)c[nH]2)cc(OC)c1OC — half-life (chemical stability; PBS; 5 µM, pH 6): > 1020 min
O=C(Nc1ccc([N+](=O)[O-])cc1Cl)c1cc(Cl)ccc1O — CC50 (HeLa-ACE2; cell growth or viability, ATP luminescence; 72 h): 8.73 µM
CC[C@H](C)[C@H](NC(=O)[C@H](Cc1ccccc1)NC(=O)[C@H](CCC(=O)O)NC(=O)[C@H](CCCCN)NC(=O)[C@H](C)NC(=O)[C@H](C)NC(=O)[C@H](CCC(N)=O)NC(=O)CNC(=O)[C@H](CCC(=O)O)NC(=O)[C@H](CC(C)C)NC(=O)[C@H](Cc1ccc(O)cc1)NC(=O)[C@H](CO)NC(=O)[C@H](CO)NC(=O)[C@@H](NC(=O)[C@H](CC(=O)O)NC(=O)[C@H](CO)NC(=O)[C@@H](NC(=O)[C@H](Cc1ccccc1)NC(=O)[C@@H](NC(=O)CNC(=O)[C@H](CCC(=O)O)NC(=O)[C@H](C)NC(=O)N(N)Cc1c[nH]cn1)[C@@H](C)O)[C@@H](C)O)C(C)C)C(=O)N[C@@H](C)C(=O)N[C@@H](Cc1c[nH]c2ccccc12)C(=O)N[C@@H](CC(C)C)C(=O)N[C@H](C(=O)N[C@@H](CCCNC(=N)N)C(=O)NCC(=O)N[C@@H](CCCNC(=N)N)C(=O)NCC(=O)O)C(C)C — AUC(0-inf) (male CD-1 mouse, plasma; intravenous, 1 mg/kg, single dose): 2400 ng·h/mL
N=C(N)NCCC[C@H](NC(=O)[C@H](Cc1ccccc1)NC(=O)[C@H](CCC(N)=O)NC(=O)OCc1ccccc1)C(=O)c1nccs1 — AUC(0-inf) (female C57BL/6 mouse, plasma; intranasal, 5 mg/kg): 129 ng·h/mL
Cc1[nH]c(C)c(S(=O)(=O)Nc2ccc(S(F)(F)(F)(F)F)cc2)c1C(=O)N1CCC(F)(F)C1 — half-life (metabolic stability; rat, liver microsomes): 17.6 min
Cc1c2ccncc2c(C)c2c1[nH]c1ccccc12 — IC50 (NCI-H187; cell growth or viability, resazurin; 5 days): 10.7 µM
CC(=O)c1c(C)c2cnc(Nc3ccc(C4CCN(CCS(C)(=O)=O)CC4)cn3)nc2n(C2CCCC2)c1=O — half-life (metabolic stability; rat, liver S9): 866 min
